According to ChEMBL document CHEMBL1151764, “Search for inhibitors of bacterial and human protein kinases among derivatives of diazepines[1,4] annelated with maleimide and indole cycles” (J Med Chem, 2008):

Tests used:
[1] = target: Cyclin-dependent kinase 2 (Homo sapiens, UniProt P24941); test: Inhibition of human CDK2/CycA
Streptomyces coelicolor [2] = test: Inhibition of aph8-induced kanamycin phosphorylation in Streptomyces coelicolor cell lysate assessed as [32Pi] incorporation into kanamycin at 10 uM by microplate scintillation counter relative to control; set-up: scale not given: the % may be the effect or the level left
Streptomyces lividans [3] = test: Inhibition of aph8 positive Streptomyces lividans at 5 uM after 20 hrs by paper disk method; assay type: functional; conditions: read-out: IZ
Method in brief: (§1)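 Test culture was Streptomyces lividans carrying plasmid pSU23 with the aphVIII gene, whose kanamycin-inactivating activity depends on Ser/Thr kinase phosphorylation. Paper disks (7 mm) held kanamycin (5 µg/disk) plus test compound at subtoxic amounts, about half the minimal growth-inhibitory dose. Disks went on plates of log-phase cells at 28 °C for 20 h. Read-out was lysis zone diameter.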

Streptomyces lividans [4] = test: Inhibition of aph8 positive Streptomyces lividans at 10 uM after 20 hrs by paper disk method; assay type: functional; conditions: read-out: IZ; method in brief: as §1
Streptomyces lividans [5] = test: Inhibition of aph8 positive Streptomyces lividans at 20 uM after 20 hrs by paper disk method; assay type: functional; conditions: read-out: IZ; method in brief: as §1
Streptomyces lividans [6] = test: Inhibition of aph8 positive Streptomyces lividans at 40 uM after 20 hrs by paper disk method; assay type: functional; conditions: read-out: IZ; method in brief: as §1
Streptomyces lividans [7] = test: Inhibition of aph8 positive Streptomyces lividans at 80 uM after 20 hrs by paper disk method; assay type: functional; conditions: read-out: IZ; method in brief: as §1
[8] = target: Cyclin-dependent kinase 4/cyclin D1 (Homo sapiens, UniProt P11802); test: Inhibition of human CDK4/CycD1; assay type: protein-complex assay
Streptomyces coelicolor [9] = test: Inhibition of Ca(2+)/Calmodulin-dependent aph8 phosphorylation in Streptomyces coelicolor cell lysate assessed as [32Pi] incorporation into aph8 at 500 nM by microplate scintillation counter relative to control; set-up: scale not given: the % may be the effect or the level left
Method in brief: (§2)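 Radiometric in vitro assay of actinobacterial protein kinases. Kinases incubated under standard conditions with [γ-³²P]ATP and aphVIII as substrate, with or without modulators or inhibitors. Read-out was incorporation of the γ-phosphoryl residue into aphVIII.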

[10] = target: RAC-alpha serine/threonine-protein kinase (Homo sapiens, UniProt P31749); test: Inhibition of human AKT1
[11] = target: Serine/threonine-protein kinase B-raf (Homo sapiens, UniProt P15056, V600E); test: Inhibition of human B-RAF-V600E mutant
Insulin receptor = Insulin receptor (Homo sapiens, UniProt P06213); test: Inhibition of human INSR
[12] = target: Hepatocyte growth factor receptor (Homo sapiens, UniProt P08581); test: Inhibition of human MET
[13] = target: Platelet-derived growth factor receptor beta (Homo sapiens, UniProt P09619); test: Inhibition of human PDGFRbeta
[14] = target: Serine/threonine-protein kinase PLK1 (Homo sapiens, UniProt P53350); test: Inhibition of human PLK1
[15] = target: Proto-oncogene tyrosine-protein kinase Src (Homo sapiens, UniProt P12931); test: Inhibition of human SRC
Ephrin type-B receptor 4 = target: T1, Ephrin type-B receptor 4 (Homo sapiens, UniProt P54760); test: Inhibition of human EPHB4
T1 sequence (P54760 whole entry): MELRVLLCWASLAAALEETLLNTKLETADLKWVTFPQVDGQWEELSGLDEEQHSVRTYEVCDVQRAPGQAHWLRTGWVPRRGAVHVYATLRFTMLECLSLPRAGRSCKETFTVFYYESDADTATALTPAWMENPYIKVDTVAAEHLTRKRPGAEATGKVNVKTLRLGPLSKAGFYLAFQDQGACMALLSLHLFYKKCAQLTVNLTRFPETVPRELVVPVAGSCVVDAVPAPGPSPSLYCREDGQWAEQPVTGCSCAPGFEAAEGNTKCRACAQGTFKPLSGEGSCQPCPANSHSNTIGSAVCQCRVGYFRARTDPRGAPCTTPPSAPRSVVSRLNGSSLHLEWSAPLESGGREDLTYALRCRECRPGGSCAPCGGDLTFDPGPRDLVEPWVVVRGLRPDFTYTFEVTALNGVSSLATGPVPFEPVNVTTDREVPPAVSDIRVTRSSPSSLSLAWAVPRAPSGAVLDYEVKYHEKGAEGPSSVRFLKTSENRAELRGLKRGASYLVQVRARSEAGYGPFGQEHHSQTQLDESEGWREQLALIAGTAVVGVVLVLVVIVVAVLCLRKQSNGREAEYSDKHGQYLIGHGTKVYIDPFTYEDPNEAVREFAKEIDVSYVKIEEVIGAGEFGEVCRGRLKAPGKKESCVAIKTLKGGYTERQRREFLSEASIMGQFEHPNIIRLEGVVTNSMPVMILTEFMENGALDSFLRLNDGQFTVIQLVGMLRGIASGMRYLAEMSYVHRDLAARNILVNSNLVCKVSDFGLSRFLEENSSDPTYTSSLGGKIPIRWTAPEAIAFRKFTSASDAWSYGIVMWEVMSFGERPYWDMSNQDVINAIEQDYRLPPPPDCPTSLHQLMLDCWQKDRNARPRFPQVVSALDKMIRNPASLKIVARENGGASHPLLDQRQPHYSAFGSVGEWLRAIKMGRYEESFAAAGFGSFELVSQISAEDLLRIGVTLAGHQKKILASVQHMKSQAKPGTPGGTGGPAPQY

[16] = target: Receptor tyrosine-protein kinase erbB-2 (Homo sapiens, UniProt P04626); test: Inhibition of human ERBB2
Focal adhesion kinase 1 = Focal adhesion kinase 1 (Homo sapiens, UniProt Q05397); test: Inhibition of human FAK
[17] = target: Insulin-like growth factor 1 receptor (Homo sapiens, UniProt P08069); test: Inhibition of human IGF1R
[18] = target: Vascular endothelial growth factor receptor 2 (Homo sapiens, UniProt P35968); test: Inhibition of human VEGFR2
Angiopoietin-1 receptor = Angiopoietin-1 receptor (Homo sapiens, UniProt Q02763); test: Inhibition of human TIE2
[19] = target: Epidermal growth factor receptor (Homo sapiens, UniProt P00533); test: Inhibition of human EGFR
[20] = target: Vascular endothelial growth factor receptor 3 (Homo sapiens, UniProt P35916); test: Inhibition of human VEGFR3
Streptomyces coelicolor [21] = test: Inhibition of Ca(2+))/phosphatidylserine/diacylglycerol-dependent aph8 phosphorylation in Streptomyces coelicolor cell lysate assessed as [32Pi] incorporation into aph8 at 500 nM by microplate scintillation counter relative to control; set-up: scale not given: the % may be the effect or the level left; method in brief: as §2
Streptomyces lividans [22] = test: Inhibition of aph8 positive Streptomyces lividans at 75 uM after 20 hrs by paper disk method; assay type: functional; conditions: read-out: IZ; method in brief: as §1
Streptomyces lividans [23] = test: Inhibition of aph8 positive Streptomyces lividans at 150 uM after 20 hrs by paper disk method; assay type: functional; conditions: read-out: IZ; method in brief: as §1
Streptomyces lividans [24] = test: Inhibition of aph8 positive Streptomyces lividans at 300 uM after 20 hrs by paper disk method; assay type: functional; conditions: read-out: IZ; method in brief: as §1
Streptomyces lividans [25] = test: Inhibition of aph8 positive Streptomyces lividans at 600 uM after 20 hrs by paper disk method; assay type: functional; conditions: read-out: IZ; method in brief: as §1
Streptomyces lividans [26] = test: Inhibition of aph8 positive Streptomyces lividans at 1200 uM after 20 hrs by paper disk method; assay type: functional; conditions: read-out: IZ; method in brief: as §1
Streptomyces lividans [27] = test: Inhibition of aph8 positive Streptomyces lividans at 25 uM after 20 hrs by paper disk method; assay type: functional; conditions: read-out: IZ; method in brief: as §1
Streptomyces lividans [28] = test: Inhibition of aph8 positive Streptomyces lividans at 50 uM after 20 hrs by paper disk method; assay type: functional; conditions: read-out: IZ; method in brief: as §1
Streptomyces lividans [29] = test: Inhibition of aph8 positive Streptomyces lividans at 100 uM after 20 hrs by paper disk method; assay type: functional; conditions: read-out: IZ; method in brief: as §1
Streptomyces lividans [30] = test: Inhibition of aph8 positive Streptomyces lividans at 200 uM after 20 hrs by paper disk method; assay type: functional; conditions: read-out: IZ; method in brief: as §1
Streptomyces lividans [31] = test: Inhibition of aph8 positive Streptomyces lividans at 400 uM after 20 hrs by paper disk method; assay type: functional; conditions: read-out: IZ; method in brief: as §1

Sequence of Cyclin-dependent kinase 4/cyclin D1 (P11802 whole entry): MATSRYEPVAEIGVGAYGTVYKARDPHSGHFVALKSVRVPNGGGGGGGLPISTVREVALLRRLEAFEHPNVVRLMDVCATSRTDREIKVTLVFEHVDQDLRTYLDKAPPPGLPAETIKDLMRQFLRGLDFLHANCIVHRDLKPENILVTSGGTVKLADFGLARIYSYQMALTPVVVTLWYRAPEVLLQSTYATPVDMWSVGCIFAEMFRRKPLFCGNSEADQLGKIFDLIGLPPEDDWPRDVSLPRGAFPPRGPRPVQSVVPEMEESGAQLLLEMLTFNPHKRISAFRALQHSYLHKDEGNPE
Sequence of Cyclin-dependent kinase 4/cyclin D1 (P24385 whole entry, further chain): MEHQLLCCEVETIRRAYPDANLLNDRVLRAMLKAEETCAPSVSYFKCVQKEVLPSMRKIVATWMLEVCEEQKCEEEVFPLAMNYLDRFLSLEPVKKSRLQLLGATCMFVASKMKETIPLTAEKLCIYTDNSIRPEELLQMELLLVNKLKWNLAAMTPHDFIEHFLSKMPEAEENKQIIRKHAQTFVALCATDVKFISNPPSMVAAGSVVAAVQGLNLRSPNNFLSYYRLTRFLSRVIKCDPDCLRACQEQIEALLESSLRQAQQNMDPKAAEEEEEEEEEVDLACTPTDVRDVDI
Sequence of Insulin-like growth factor 1 receptor (P08069 31-736 limits assumed): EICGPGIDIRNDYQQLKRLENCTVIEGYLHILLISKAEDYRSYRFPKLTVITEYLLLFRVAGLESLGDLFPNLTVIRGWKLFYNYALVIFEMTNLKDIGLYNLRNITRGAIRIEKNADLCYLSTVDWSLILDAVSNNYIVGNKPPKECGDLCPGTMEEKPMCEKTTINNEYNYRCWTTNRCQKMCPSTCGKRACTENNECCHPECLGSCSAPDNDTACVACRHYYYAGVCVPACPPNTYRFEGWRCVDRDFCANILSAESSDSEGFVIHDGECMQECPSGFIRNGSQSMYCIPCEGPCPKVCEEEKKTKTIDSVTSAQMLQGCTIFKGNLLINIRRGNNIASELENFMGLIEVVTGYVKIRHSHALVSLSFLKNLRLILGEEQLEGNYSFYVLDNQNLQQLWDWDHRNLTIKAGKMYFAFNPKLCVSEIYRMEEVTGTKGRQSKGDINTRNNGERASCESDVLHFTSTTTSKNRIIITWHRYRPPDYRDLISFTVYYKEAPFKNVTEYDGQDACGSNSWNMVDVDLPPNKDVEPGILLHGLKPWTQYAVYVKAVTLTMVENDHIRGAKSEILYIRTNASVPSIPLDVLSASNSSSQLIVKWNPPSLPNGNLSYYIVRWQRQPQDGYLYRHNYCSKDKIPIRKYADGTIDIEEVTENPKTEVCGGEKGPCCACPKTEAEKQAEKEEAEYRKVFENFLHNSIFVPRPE
Sequence of Insulin-like growth factor 1 receptor (P08069 741-1367 limits assumed): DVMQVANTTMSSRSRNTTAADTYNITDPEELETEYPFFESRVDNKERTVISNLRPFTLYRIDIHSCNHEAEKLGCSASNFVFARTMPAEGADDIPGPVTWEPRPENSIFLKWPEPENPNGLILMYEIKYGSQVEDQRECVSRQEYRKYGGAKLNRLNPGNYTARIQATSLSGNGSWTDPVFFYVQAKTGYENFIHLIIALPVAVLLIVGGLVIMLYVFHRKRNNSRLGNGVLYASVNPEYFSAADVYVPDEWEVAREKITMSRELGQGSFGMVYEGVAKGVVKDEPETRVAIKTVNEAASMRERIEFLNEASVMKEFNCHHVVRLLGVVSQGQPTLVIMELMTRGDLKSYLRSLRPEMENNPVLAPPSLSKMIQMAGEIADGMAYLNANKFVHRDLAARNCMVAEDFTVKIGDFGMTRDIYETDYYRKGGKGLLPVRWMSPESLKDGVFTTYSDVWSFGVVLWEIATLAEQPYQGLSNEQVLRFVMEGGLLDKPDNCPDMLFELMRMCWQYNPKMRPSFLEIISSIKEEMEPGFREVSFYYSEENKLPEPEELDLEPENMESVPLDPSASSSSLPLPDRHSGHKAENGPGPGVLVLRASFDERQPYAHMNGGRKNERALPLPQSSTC
Sequence of Vascular endothelial growth factor receptor 2 (P35968 whole entry): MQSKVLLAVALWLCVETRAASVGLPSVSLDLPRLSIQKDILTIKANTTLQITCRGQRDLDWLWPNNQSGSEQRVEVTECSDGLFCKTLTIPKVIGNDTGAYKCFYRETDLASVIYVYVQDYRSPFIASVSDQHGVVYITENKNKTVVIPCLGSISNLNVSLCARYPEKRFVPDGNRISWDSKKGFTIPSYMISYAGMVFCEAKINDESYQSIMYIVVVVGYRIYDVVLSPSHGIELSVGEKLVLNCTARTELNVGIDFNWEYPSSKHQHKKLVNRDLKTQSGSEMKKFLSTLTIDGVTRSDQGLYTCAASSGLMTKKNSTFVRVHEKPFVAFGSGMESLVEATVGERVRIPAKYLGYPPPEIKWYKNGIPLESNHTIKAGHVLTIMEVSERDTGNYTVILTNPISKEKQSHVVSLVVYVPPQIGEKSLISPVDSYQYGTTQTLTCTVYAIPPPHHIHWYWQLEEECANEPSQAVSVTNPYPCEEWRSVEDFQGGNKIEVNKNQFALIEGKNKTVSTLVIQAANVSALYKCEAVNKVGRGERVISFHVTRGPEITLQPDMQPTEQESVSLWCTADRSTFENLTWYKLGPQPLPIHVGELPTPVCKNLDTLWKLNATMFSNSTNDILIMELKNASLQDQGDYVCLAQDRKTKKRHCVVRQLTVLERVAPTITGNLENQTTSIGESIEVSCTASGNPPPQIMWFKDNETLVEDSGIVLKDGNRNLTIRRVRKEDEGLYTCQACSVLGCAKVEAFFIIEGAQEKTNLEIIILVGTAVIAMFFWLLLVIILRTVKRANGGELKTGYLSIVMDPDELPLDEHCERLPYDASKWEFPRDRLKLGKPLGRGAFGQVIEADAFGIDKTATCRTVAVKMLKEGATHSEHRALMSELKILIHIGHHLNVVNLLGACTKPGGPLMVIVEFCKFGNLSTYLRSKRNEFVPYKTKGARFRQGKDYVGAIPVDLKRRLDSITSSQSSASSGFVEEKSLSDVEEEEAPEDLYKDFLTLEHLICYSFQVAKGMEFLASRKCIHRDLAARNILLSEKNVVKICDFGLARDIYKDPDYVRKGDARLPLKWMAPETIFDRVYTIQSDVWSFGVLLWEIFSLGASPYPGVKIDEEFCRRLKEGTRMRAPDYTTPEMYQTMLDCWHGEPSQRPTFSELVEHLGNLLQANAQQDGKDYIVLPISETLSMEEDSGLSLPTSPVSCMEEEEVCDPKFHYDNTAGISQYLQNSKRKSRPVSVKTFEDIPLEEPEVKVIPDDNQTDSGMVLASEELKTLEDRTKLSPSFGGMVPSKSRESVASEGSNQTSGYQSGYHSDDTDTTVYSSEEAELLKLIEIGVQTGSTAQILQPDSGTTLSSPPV
Sequence of Angiopoietin-1 receptor (Q02763 whole entry): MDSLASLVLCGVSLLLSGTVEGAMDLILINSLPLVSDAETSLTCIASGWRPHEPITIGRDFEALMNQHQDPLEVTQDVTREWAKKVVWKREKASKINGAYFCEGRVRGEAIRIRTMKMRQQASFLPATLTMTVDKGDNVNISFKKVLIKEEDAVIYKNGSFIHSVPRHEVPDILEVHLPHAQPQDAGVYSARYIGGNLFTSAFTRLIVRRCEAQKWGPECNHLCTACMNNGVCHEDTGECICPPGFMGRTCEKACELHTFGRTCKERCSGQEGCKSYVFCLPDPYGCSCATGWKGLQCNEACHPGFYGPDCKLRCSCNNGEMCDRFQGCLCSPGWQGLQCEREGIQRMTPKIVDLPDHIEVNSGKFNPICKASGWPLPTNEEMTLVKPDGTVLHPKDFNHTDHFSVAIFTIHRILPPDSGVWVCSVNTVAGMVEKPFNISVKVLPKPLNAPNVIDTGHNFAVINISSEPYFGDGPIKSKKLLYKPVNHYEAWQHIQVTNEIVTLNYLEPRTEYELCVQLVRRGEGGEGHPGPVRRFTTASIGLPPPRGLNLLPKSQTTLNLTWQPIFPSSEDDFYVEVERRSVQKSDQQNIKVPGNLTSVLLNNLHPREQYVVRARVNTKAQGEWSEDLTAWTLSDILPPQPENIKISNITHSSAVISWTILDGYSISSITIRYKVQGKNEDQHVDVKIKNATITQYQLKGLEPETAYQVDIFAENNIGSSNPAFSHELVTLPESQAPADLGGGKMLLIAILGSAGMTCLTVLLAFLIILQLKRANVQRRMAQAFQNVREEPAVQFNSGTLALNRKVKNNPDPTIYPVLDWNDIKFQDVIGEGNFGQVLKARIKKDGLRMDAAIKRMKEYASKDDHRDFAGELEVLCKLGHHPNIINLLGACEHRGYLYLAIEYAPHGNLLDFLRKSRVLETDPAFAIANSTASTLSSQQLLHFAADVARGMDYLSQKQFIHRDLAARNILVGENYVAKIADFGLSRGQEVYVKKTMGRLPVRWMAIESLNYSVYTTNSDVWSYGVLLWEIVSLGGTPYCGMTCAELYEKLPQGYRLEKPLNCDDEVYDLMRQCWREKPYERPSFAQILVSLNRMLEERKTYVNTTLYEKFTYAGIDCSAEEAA
Sequence of RAC-alpha serine/threonine-protein kinase (P31749 whole entry): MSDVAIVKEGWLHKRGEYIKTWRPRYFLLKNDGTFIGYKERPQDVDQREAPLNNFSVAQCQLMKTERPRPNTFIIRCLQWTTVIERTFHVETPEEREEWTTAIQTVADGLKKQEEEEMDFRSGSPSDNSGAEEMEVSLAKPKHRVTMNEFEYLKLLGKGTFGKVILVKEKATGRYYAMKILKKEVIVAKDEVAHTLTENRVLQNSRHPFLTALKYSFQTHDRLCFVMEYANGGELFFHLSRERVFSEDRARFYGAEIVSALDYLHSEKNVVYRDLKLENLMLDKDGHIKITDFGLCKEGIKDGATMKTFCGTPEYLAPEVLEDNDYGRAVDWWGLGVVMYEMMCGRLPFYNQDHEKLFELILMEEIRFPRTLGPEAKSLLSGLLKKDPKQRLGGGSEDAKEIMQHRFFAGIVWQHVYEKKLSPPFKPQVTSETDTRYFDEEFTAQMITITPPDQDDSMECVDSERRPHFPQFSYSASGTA

Q: Which IC50 [1] does the source give for CCNC(=N)SCCCN1C(=O)C2=C(C1=O)n1ccc3cccc(c31)C1Cc3ccccc3N21 (centres undefined) here?
A: 6.8 µM

Q: Which results are given for CCN(CC)CCCN1C(=O)C2=C(C1=O)n1ccc3cccc(c31)C1Cc3ccccc3N21 (centres undefined)?
A: Activity (Streptomyces coelicolor [2]): 94%; zone of inhibition at 5 µM (Streptomyces lividans [3]): 0 mm; zone of inhibition at 10 µM (Streptomyces lividans [4]): 0 mm; zone of inhibition at 20 µM (Streptomyces lividans [5]): 7.5 mm; zone of inhibition at 40 µM (Streptomyces lividans [6]): 9 mm; zone of inhibition at 80 µM (Streptomyces lividans [7]): 11 mm

Q: How did the IC50 [8] turn out when C=CCNC(=N)SCCCN1C(=O)C2=C(C1=O)n1ccc3cccc(c31)C1Cc3ccccc3N21 (centres undefined) was run?
A: 6.9 µM

Q: With COc1ccc(S(=O)(=O)Nc2ccccc2CN(C)C/C=C/c2ccc(Cl)cc2)cc1 as the compound, how does the Activity (Streptomyces coelicolor [9]) read?
A: 352%

Q: Which IC50 [10] does the source give for N=C(N)SCCCn1c(=O)c2c(c1=O)n1c3ccccc3cc1c1cccc3ccn2c31 here?
A: 9 µM

Q: And the IC50 [11]?
A: 1.2 µM

Q: And the IC50 [1]?
A: 3.6 µM

Q: And the IC50 [8]?
A: 2.7 µM

Q: And the IC50 (Insulin receptor)?
A: 2.6 µM

Q: What about the IC50 [12] of the same compound?
A: 3.3 µM

Q: What about the IC50 [13] of the same compound?
A: 4.2 µM

Q: And the IC50 [14]?
A: 9.9 µM

Q: What about the IC50 [15] of the same compound?
A: 3.8 µM

Q: And the IC50 (Ephrin type-B receptor 4)?
A: 2.3 µM

Q: What about the IC50 [16] of the same compound?
A: 7.7 µM

Q: And the IC50 (Focal adhesion kinase 1)?
A: 4.4 µM

Q: And the IC50 [17]?
A: 4 µM

Q: What about the IC50 [18] of the same compound?
A: 4.1 µM

Q: N=C(Nc1ccccc1)SCCCN1C(=O)C2=C(C1=O)n1ccc3cccc(c31)C1Cc3ccccc3N21 (centres undefined) was tested. Which IC50 [1] did it give?
A: 5.1 µM

Q: What about the IC50 [8] of the same compound?
A: 7.9 µM

Q: What about the IC50 (Angiopoietin-1 receptor) of the same compound?
A: 8.9 µM

Q: And the IC50 [19]?
A: 9.5 µM

Q: What about the IC50 [17] of the same compound?
A: 2.3 µM

Q: What about the IC50 [18] of the same compound?
A: 4.3 µM

Q: And the IC50 [20]?
A: 9.6 µM

Q: With CN(C)CCCn1cc(C2=C(c3c[nH]c4ccccc34)C(=O)NC2=O)c2ccccc21 [GF-109203] as the compound, how does the Activity (Streptomyces coelicolor [21]) read?
A: 152%

Q: What about the Activity (Streptomyces coelicolor [2]) of the same compound?
A: 95%

Q: What about the zone of inhibition at 75 µM (Streptomyces lividans [22]) of the same compound?
A: 0 mm

Q: What about the zone of inhibition at 150 µM (Streptomyces lividans [23]) of the same compound?
A: 0 mm

Q: What about the zone of inhibition at 300 µM (Streptomyces lividans [24]) of the same compound?
A: 7.5 mm

Q: What about the zone of inhibition at 600 µM (Streptomyces lividans [25]) of the same compound?
A: 9 mm

Q: What about the zone of inhibition at 1200 µM (Streptomyces lividans [26]) of the same compound?
A: 10 mm

Q: For CCN(CC)Cc1cn2c3c(cccc13)C1Cc3ccccc3N1C1=C2C(=O)N(C)C1=O (centres undefined), which Activity (Streptomyces coelicolor [21]) is on record?
A: 94%

Q: And the Activity (Streptomyces coelicolor [2])?
A: 93%

Q: And the zone of inhibition at 25 µM (Streptomyces lividans [27])?
A: 0 mm

Q: What about the zone of inhibition at 50 µM (Streptomyces lividans [28]) of the same compound?
A: 0 mm

Q: What about the zone of inhibition at 100 µM (Streptomyces lividans [29]) of the same compound?
A: 7.5 mm

Q: What about the zone of inhibition at 200 µM (Streptomyces lividans [30]) of the same compound?
A: 12 mm

Q: What about the zone of inhibition at 400 µM (Streptomyces lividans [31]) of the same compound?
A: 14 mm
